From PubChem BioAssay
Compounds with a hit are over-represented: about 1.9% of the library has one in this group of screens.
RAM network inh: inhibitors of the yeast RAM network | S. cerevisiae dse1pr::URA3 reporter, 5-FOA growth OD615, 2 d; analog-sensitive cbk1-as2 kinase mutant strain | inhibition, % at 50 µM | 190,000 compounds, 1.8% hits | AID 868;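 active = inhibition above a set limit, 3 SD over mean compound inhibition, cut at about 8.4% in these data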;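 note: inhibition rescues growth on 5-FOA so higher OD means more RAM inhibition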
p47phox inh: p47phox (human) inhibition. P14598. inhibition, % at 24.7 µM. p47phox/p22phox peptide binding, fluorescence polarization, 2 h. 220,000 compounds, 0.53% hits;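 active = inhibition above about 30%, limit read from the data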
Dynein cargo inh: dynein cargo transport inhibition. 220,000 compounds, 0.47% hits. z-score, hits read low. 3617.4 mouse cells, GR-EGFP nuclear translocation imaging; test concentration mostly 20 µM; stimulated with dexamethasone, 1 µM; hits give low values;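 active = plate z-score of nuclear minus cytoplasmic receptor signal below a set negative limit, without overly bright fluorescence or cell loss, cut at about -3.5 in these data, passing the limit was not always enough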;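 note: z-score of nuclear minus cytoplasmic ring GR-EGFP intensity difference per well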
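Buffer or medium: tet-free, stripped-serum medium; Also added: dexamethasone, 1.0 µM final; Technique: high-content fluorescence imaging after fixation; Times: 48 h induction, 1 h compound, 30 min dex at 37 °C; Read-out: per-cell GR-EGFP intensity, nucleus versus surrounding cytoplasmic ring, well-averaged.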
p-CIP stab down: compounds decreasing mouse p/CIP protein stability; decrease of EGFP signal, % at 10 µM; 290,000 compounds, 0.01% hits; F442A p/CIP-EGFP cells, EGFP fluorescence, 16 h; Q05BA5;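 active = EGFP signal decrease of at least 30% at 10 µM or well 3 SD below plate mean, unless failing retest; inactive = the rest, including hits failing retest or dose response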
Large screens that a line does not name were inactive.

N#CC(C#N)=CC1=C2OC(c3ccccc3)=CC(c3ccccc3)=C2CCC1	RAM network inh 10
CCCOc1ccc(C(=O)CCNc2cccc(Cl)c2)cc1	RAM network inh 9.8
O=[N+]([O-])c1ccc(-c2cnc(SCc3ccccc3Cl)[nH]2)cc1	none
COc1ccc(CCc2nnc(NS(C)(=O)=O)s2)cc1	none (no result: RAM network inh, p47phox inh, Dynein cargo inh)
CC(C)OCCCNC(=O)CNC(=O)c1ccc(Cl)c(Cl)c1	none
CCc1ccccc1NC(=O)c1cnn(-c2ccccc2)c1C	none (no result: RAM network inh, p47phox inh, Dynein cargo inh)
COc1ccc(S(=O)(=O)N2CCC(C(=O)NCc3cccnc3)CC2)cc1OC	none (no result: RAM network inh, p47phox inh, Dynein cargo inh)
Cc1ccc(/C=c2\sc3nc(-c4cccs4)nn3c2=O)o1	RAM network inh 9.0
CCOc1cc(S(=O)(=O)NCCc2ccccc2C)c(OCC)cc1-n1cnnn1	none
N#Cc1cc2c(nc1SCc1ccc(Cl)cc1)CCCC2	RAM network inh 8.7
O=C(Nc1ccccc1)C1=C[C@@H](c2ccccc2)C[C@@H](OCc2ccc(CO)cc2)O1	RAM network inh 9.9
Cc1cc(-c2n[nH]c(=S)n2Cc2ccccc2)cs1	p47phox inh 41.0
COc1ccc(-n2c(=O)[nH]c3cc(C(=O)NCCc4ccccc4)ccc3c2=O)cc1OC	none (no result: RAM network inh, p47phox inh, Dynein cargo inh)
Cc1cc(NC(=O)CSc2nc3c(sc4ccccc43)c(=O)n2CCc2ccccc2)n[nH]1	p47phox inh 32
Cc1cc(-n2ccnc2)n2c(nc3ccccc32)c1C#N	none
CC1CCN(S(=O)(=O)c2ccc3c(c2)C(=NO)c2cc(S(=O)(=O)N4CCC(C)CC4)ccc2-3)CC1	none (no result: p-CIP stab down)
O=c1c2ccccc2nc(CSc2nnnn2-c2ccccc2)n1-c1ccccc1Cl	p47phox inh 40.5
Cc1ccc(NC(=S)c2nc3ccccc3s2)cc1	none
Cc1ccc(CNC(=O)Cn2cc(C(F)(F)F)ccc2=O)cc1	none
NC(=S)NN=C1c2cc(S(=O)(=O)N3CCOCC3)ccc2-c2ccc(S(=O)(=O)N3CCOCC3)cc21	RAM network inh 9.9
COc1ccc(S(=O)(=O)N2CCCC2)cc1Br	none (no result: RAM network inh, p47phox inh, Dynein cargo inh)
COc1ccc(-c2csc(NC(=S)NC(=O)/C=C/c3ccco3)n2)cc1Br	none (no result: RAM network inh)
Cc1ccc(-c2nc3cccnc3s2)cc1NC(=O)c1ccco1	none (no result: RAM network inh, p47phox inh, p-CIP stab down)
Clc1ccc(CO/N=C/c2c(-c3ccccc3)nc3n2CCS3)c(Cl)c1	RAM network inh 11
CCOC(=O)c1cnc2c(C)c(C)ccc2c1NCCN1CCOCC1	none (no result: RAM network inh, p47phox inh, Dynein cargo inh)
O=S(=O)(c1cccs1)N1CN(Cc2cccs2)c2nc3ccccc3nc21	RAM network inh 8.6
S=C(NCc1ccncc1)Nc1ccc(Br)cc1Cl	none (no result: RAM network inh, p47phox inh, Dynein cargo inh)
COc1ccc(NC(=O)c2ccc(-c3ccccc3Cl)o2)cc1	RAM network inh 8.7
CCOc1cccc2cc(-c3nnc(NCc4ccc5c(c4)OCO5)s3)c(=O)oc12	p47phox inh 67
COc1ccccc1C(=O)NNC(=O)c1ccc(Br)cc1	none (no result: RAM network inh, p47phox inh, Dynein cargo inh)
CCCCOc1ccc(C(=O)NCc2ccccn2)cc1	p47phox inh 38.1
N#Cc1c(NCCCO)nc(-c2ccccc2)c2c1CCCC2	none
CCCc1cc(=O)oc2cc(OC(C)C(=O)NCC3CCC(C(=O)O)CC3)ccc12 (stereo not drawn)	none (no result: RAM network inh, p47phox inh, Dynein cargo inh)
O=C(NCc1ccc2c(c1)OCO2)c1ccc(COc2cc(Cl)ccc2Cl)o1	RAM network inh 9.4
c1ccc(-c2nnc(CN3CCN(C(c4ccccc4)c4ccccc4)CC3)o2)cc1	p47phox inh 159
CCn1cc(C(=O)O)c(=O)c2cnc(N3CCN(C(=S)NC(=O)c4ccc(OC)cc4)CC3)nc21	none (no result: RAM network inh, p47phox inh, Dynein cargo inh)
COc1ccc(C)cc1S(=O)(=O)n1c([N+](=O)[O-])cnc1C	none (no result: RAM network inh, p47phox inh, Dynein cargo inh)
CC(C)(C)C(=O)Nc1cc(S(=O)(=O)Nc2ccc(Cl)cc2)ccc1Cl	RAM network inh 11
CCOC(=O)COc1cc(N2C(=O)CSCC2=O)c(Cl)cc1Cl	none
CC(C)Nc1nnc(Sc2ccc(Cl)cc2[N+](=O)[O-])s1	none
NC(=O)c1nsc(C(=O)N(CC(=O)NC2CCCCC2)c2ccc(Cl)cc2)c1N	none (no result: RAM network inh, p47phox inh, Dynein cargo inh)
Cc1[nH]n(-c2ccccc2)c(=S)c1C=Nc1cccc([N+](=O)[O-])c1	p47phox inh 89
COC(=O)c1ccc(COc2cc(O)c3c(c2)OC(C)(C)CC3=O)cc1	RAM network inh 10
CN1CCN(/N=C/c2ccc(N(c3ccccc3)c3ccccc3)cc2)CC1	p47phox inh 46
Cc1ccn2c(/C=N/OCc3ccc(F)cc3)c(-c3ccc(Cl)cc3)nc2c1	RAM network inh 9.7
COc1ccc2c(c1)c1ncn(CCN3CCCC3)c(=O)c1n2C	none
Cc1c(/C(O)=C2/C(=O)C(=O)N(CCN3CCOCC3)C2c2ccccn2)cnn1-c1ccccc1 (stereo not drawn)	none
Cc1ccc(CSc2ncnc3c2cnn3-c2ccc(C)cc2)cc1	RAM network inh 9.5
O=C(N/C(=C/c1ccc(F)cc1)C(=O)N1CCCC1)c1ccccc1	none (no result: RAM network inh, p47phox inh, Dynein cargo inh)
Clc1ccc2oc3c(Cl)ncnc3c2c1	none
COc1ccc2oc(C(=O)N(C)Cc3ccc(OC(F)F)cc3)c(C)c2c1	none (no result: RAM network inh, p47phox inh, Dynein cargo inh)
O=C(Nc1cnn(C23CC4CC(CC(C4)C2)C3)c1)c1cnn2c(C(F)(F)F)cc(-c3ccco3)nc12	p47phox inh 33
CCCCOc1ccc(NC(=S)Nc2cc(C)nc(SCCCC)n2)cc1	RAM network inh 9.6
CCn1ncc(Br)c1C(=O)Nc1cc(C(=O)OC)ccc1C(=O)OC	RAM network inh 8.5
CCCCCCC(=O)Cc1cc(OC)c(OC)cc1C=C(C(=O)OCC)C(=O)OCC	Dynein cargo inh -4.3
CC(C)Cc1nnc(NC(=O)CCS(=O)(=O)c2ccc(Cl)cc2)s1	none (no result: RAM network inh, p47phox inh, Dynein cargo inh)
Cc1c(Cl)c([N+](=O)[O-])nn1CCCC(=O)Nc1c(Cl)cccc1Cl	RAM network inh 9.9
C=CCN(c1cccc(C(F)(F)F)c1)S(=O)(=O)c1cccc(C(=O)OCC(=O)NC)c1	none
COC(=O)CSc1nc(-c2ccccc2)c2c(c1C#N)CCCC2	RAM network inh 8.6
COc1ccc(NC(=O)CC(c2ccco2)C(C)C)cc1 (stereo not drawn)	none (no result: RAM network inh, p47phox inh, Dynein cargo inh)
CC(=O)CCc1oc2ccc(C)cc2c1-c1ccccc1	none (no result: RAM network inh)
CN(C)S(=O)(=O)c1ccc(C(=O)Nc2cc(S(=O)(=O)Nc3ccccc3Cl)ccc2N2CCCCC2)cc1	RAM network inh 8.6
Cc1cc2nc3ccc(=[N+](C)C)cc-3sc2cc1N	p47phox inh active (no result: RAM network inh)
O=C(NCCCN1CCCCCC1)c1ccc(CS(=O)(=O)Cc2ccccc2F)o1	p47phox inh 89
CC(=O)c1c(C)oc2ccc(N(C(C)=O)S(=O)(=O)c3cccc([N+](=O)[O-])c3)cc12	none
COc1ccc(NS(=O)(=O)c2ccc(N3CCOCC3)c(NC(=O)c3ccc(OC)cc3)c2)cc1	RAM network inh 8.6
COc1ccccc1N(C)C(=O)c1cc(S(=O)(=O)N2CCCC2)cn1C	none (no result: RAM network inh, p47phox inh, Dynein cargo inh)
Cc1sc2cc3c(c(C(=O)c4ccccc4)[n+]2c1C)-c1cccc2cccc-3c12	p47phox inh 37
